Assay results from PubChem BioAssay.
Some of the results follow. Records with an inconclusive call do not appear. A number with no mark means an inactive call. Activity calls are given as the source filed them.

Key:
[1] = molecular target: Solute carrier family 12 member 5 (Homo sapiens) (UniProt Q9H2X9); assay: KCC2 modulators in sodium-free buffer, confirmation, cell-based, HEK293 KCC2, thallium flux, secondary assay (AID 1713;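 active = thallium flux slope above the same plate's solvent-only control mean plus 3 SD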); details: FluoZin2 fluorescence, at 10 µM, stronger effect = higher value
In short: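 measured by = kinetic FluoZin2 fluorescence at 1 Hz, ex 480/em 540 nm | material = KCC2-expressing HEK cells | read-out = F/F0 slope over 10–20 s post-thallium, baseline-normalized | repeats = two replicates | schedule = 48 min dye loading | buffer or medium = Sodium-free N-methylglucamine chloride buffer | also added = thallium sulfate stimulus buffer at pH 7.3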

PubChem AID 1714 = details: HEK293-KCC2 + bumetanide/ouabain, thallium flux FluoZin2; at 10 µM; stronger effect = higher value
In short: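 Test system: HEK cells expressing the K-Cl cotransporter KCC2. Timing: overnight culture 37 °C, dye loading 48 min. Technique: FluoZin2-AM (0.5 µM) fluorescence, 480 nm ex/540 nm em, 1 Hz kinetic imaging. Repeats: duplicates.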

[2] = molecular target: Solute carrier family 12 member 5 (Homo sapiens) (UniProt Q9H2X9); assay: KCC2 modulators without ouabain present, confirmation, cell-based, HEK293 KCC2, thallium flux, FluoZin2, secondary assay 2 (AID 1715;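 active = thallium flux slope more than 3 SD above or below the plate's solvent-only control mean, mostly below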;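 note: raw slope with 0.1% DMSO as baseline and bumetanide as block control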); details: HEK293-KCC2, thallium flux FluoZin2 fluorescence; at 10 µM; actives lie on both sides; F/F0 rise rate, 10–20 s post-thallium
[3] = thallium flux modulation in parental HEK cells, confirmation, counter-screen for KCC2 modulator project, cell-based, counterscreen 1 (AID 1716); details: HEK293 parental cells, thallium flux FluoZin2, ouabain; at 10 µM; baseline-ratio fluorescence slope, 10–20 s after thallium
[4] = molecular target: Solute carrier family 12 member 5 (Homo sapiens) (UniProt Q9H2X9); assay: KCC2 inhibitors and activators, ouabain retest, confirmation, HEK-KCC2 cells (AID 1717;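 active = thallium flux slope beyond 3 SD from same-plate DMSO control mean in most replicates, usually higher, sometimes lower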;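 note: slope of initial-normalized fluorescence between seconds 10 and 20 after thallium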); details: HEK293-KCC2, thallium flux FluoZin2 fluorescence, at 10 µM, bidirectional: low = inhibitor, high = activator
[5] = native HEK Tl+ uptake effects, second counter-screen – HEK cells, counterscreen 2, counter-screen for KCC2 modulator project, confirmation (AID 1718;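 active = thallium flux slope above the same plate's solvent-control mean plus 3 SD in both duplicate wells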;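 note: run without ouabain in cells lacking the KCC2 cotransporter; slope of fluorescence scaled to its starting value between 10 and 20 s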); details: HEK293 parental, thallium flux FluoZin-2 fluorescence slope; at 10 µM
In short: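 System: untransfected HEK cells, thallium influx assay; Schedule: 37 °C overnight growth, 48 min FluoZin2-AM loading; Medium: HBSS with 20 mM HEPES for dye loading; Measured by: FluoZin2-AM fluorescence (0.5 µM), ex 480 nm, em 540 nm, kinetic 1 Hz; Read-out: thallium influx rate; Compound: single 10 µM final compound dose, 0.1% DMSO.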

Sequence of Solute carrier family 12 member 5 (Homo sapiens) (Q9H2X9 whole entry, looked up): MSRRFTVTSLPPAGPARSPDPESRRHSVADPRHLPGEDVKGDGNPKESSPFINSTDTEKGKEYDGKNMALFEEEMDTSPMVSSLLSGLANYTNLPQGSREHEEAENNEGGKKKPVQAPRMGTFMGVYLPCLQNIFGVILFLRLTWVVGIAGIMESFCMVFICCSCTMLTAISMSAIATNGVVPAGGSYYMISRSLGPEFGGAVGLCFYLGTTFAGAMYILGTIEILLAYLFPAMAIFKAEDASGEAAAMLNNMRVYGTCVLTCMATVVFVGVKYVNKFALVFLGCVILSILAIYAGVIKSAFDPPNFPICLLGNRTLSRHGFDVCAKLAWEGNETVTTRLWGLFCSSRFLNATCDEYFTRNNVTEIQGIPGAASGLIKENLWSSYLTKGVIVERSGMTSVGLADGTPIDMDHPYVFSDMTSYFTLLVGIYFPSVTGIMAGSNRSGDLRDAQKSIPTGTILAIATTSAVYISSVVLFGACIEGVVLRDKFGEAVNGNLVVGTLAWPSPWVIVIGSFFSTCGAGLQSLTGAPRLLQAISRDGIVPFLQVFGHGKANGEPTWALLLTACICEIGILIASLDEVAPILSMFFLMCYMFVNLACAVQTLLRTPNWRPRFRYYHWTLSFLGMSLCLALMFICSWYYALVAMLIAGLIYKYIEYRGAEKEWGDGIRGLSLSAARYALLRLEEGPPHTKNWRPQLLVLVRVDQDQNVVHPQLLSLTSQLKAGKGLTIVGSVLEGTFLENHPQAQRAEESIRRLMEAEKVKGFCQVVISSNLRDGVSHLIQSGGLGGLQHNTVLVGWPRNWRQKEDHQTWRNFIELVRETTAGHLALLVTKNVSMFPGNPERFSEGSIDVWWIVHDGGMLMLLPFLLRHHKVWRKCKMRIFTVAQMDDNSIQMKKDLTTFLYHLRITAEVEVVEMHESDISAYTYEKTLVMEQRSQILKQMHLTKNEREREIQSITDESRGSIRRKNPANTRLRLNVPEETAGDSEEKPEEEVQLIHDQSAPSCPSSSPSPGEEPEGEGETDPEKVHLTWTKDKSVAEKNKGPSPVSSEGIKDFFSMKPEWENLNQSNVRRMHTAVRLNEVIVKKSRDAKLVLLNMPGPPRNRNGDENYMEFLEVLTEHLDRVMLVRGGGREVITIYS

Structure (SMILES) | normalised thallium flux (F/F0 slope) [1] | normalized thallium flux (PubChem AID 1714) | normalized thallium flux [2] | thallium flux rate (normalised fluorescence) [3] | raw Tl+ flux slope (below DMSO = inhibition, above = activation) [4] | thallium flux slope [5]
COc1ccc(NC(=O)COC(=O)c2ccc(NS(=O)(=O)/C=C/c3ccccc3)cc2)cc1 | 0.00992 | 0.00679 | 0.0304 | 0.00722 | 0.0244 | –
Cc1nnc(SC(C(=O)Nc2cc(Cl)cc(Cl)c2)c2ccccc2)[nH]c1=O (centres undefined) | 0.00885 | 0.00559 | 0.0302 | 0.00486 (active) | 0.0159 (active) | –
O=C(NC(=S)N1CCc2ccccc21)c1ccco1 | 0.00899 (active) | 0.0451 (active) | 0.0395 (active) | 0.0311 (active) | 0.0407 (active) | 0.0243 (active)
CCc1ccc2nc3sc(C(=O)Nc4nnc(CC)s4)c(N)c3cc2c1 | 0.00632 | 0.000813 (active) | 0.0241 (active) | 0.00534 (active) | 0.0132 (active) | –
O=C(NNc1ccccc1Cl)C(O)(c1cccc(C(F)(F)F)c1)c1cccc(C(F)(F)F)c1 | 0.0066 | 0.018 (active) | 0.035 | 0.0219 (active) | 0.0285 (active) | 0.018 (active)
COc1cc(NC(=O)c2ccccc2NS(=O)(=O)c2ccc(Cl)s2)cc(OC)c1 | 0.00642 | 0.00732 | 0.0336 | 0.00377 | 0.0161 (active) | 0.0111
Cc1ccc(/C=N/NC(=S)Nc2cccc(S(=O)(=O)N(C)C)c2)o1 | 0.00805 | 0.0101 (active) | 0.028 | 0.0106 (active) | – | –
COc1ccc(NC(=O)N2CCC(Cc3ccccc3)CC2)cc1 | 0.00655 | 0.00529 | 0.0303 | 0.00728 | 0.0137 (active) | –
Cc1c(NC(=O)CSc2cccc3cccnc23)c(=O)n(-c2ccccc2)n1C | 0.0141 (active) | 0.0374 (active) | 0.0314 | 0.0256 (active) | 0.0324 (active) | –
C=CCNC(=S)N/N=C/c1ccc(C)s1 | 0.0134 (active) | 0.0311 (active) | 0.0287 | 0.0119 (active) | 0.0521 (active) | –
COc1ccc(C(=O)NC(=S)NNC(=O)c2c(-c3ccccc3)noc2C)cc1 | 0.00558 | 0.0445 (active) | 0.0501 (active) | 0.0354 (active) | 0.0401 (active) | 0.0396 (active)
CNC(=O)/C(=C\C=C\c1ccccc1)NC(=O)c1ccc([N+](=O)[O-])cc1 | 0.00733 | 0.00498 | 0.0219 (active) | 0.00796 | 0.0141 (active) | 0.0103
COc1ccc(-c2nc(CS(=O)CC(=O)N3CCc4ccccc4C3)c(C)o2)cc1 (centres undefined) | 0.00722 | 0.00429 | 0.0225 (active) | 0.00707 | 0.0124 (active) | 0.00907
Brc1ccc(C2=CC(c3ccco3)n3ncnc3N2)cc1 (centres undefined) | 0.00373 (active) | 0.00178 (active) | 0.0209 (active) | 0.00407 (active) | 0.00899 (active) | 0.00724 (active)
Cc1nn(-c2ccccc2)c2sc(C(=O)N(Cc3ccco3)C(C)C(=O)NC(C)(C)C)cc12 (centres undefined) | 0.00786 | 0.00436 | 0.0324 | 0.00693 | 0.0198 | 0.0103
NC(=O)NC(=O)CSc1nc2cc([N+](=O)[O-])ccc2n1-c1cccc(C(F)(F)F)c1 | 0.00549 | 0.0122 (active) | 0.0326 | 0.0113 (active) | – | –
Cc1ccccc1-c1n[nH]c(=S)n1/N=C/c1ccc(-c2ccccc2Br)o1 | 0.0093 | 0.016 (active) | 0.0304 | 0.00991 (active) | – | –
Cc1nc(SCC(=O)N2CCc3ccccc3C2)c2c(C)c(C)sc2n1 | 0.0151 | 0.00522 | 0.0244 (active) | 0.00764 | 0.0144 | 0.0108
Cc1ccc(/C=N/NC(=S)NC2CCCCC2)o1 | 0.0109 | 0.0268 (active) | 0.0327 | 0.0111 (active) | 0.0502 (active) | –
COc1cccc(-c2nc(S(=O)(=O)c3ccccc3)c(N3CCOCC3)o2)c1 | 0.00627 | 0.0046 | 0.0314 | 0.00767 | 0.0193 | 0.0105
Cc1ccc(N2C(=O)C(Cc3ccccc3)NC2=S)cc1 (centres undefined) | 0.00991 | 0.0247 (active) | 0.032 | 0.0128 (active) | 0.0236 | –
C/C(=N\NC(=S)Nc1ccc(C)cc1)c1cc2ccccc2o1 | 0.00692 | 0.0677 (active) | 0.0558 (active) | 0.0375 (active) | 0.0575 (active) | 0.0352 (active)

Structure (SMILES) | normalised thallium flux (F/F0 slope) [1] | normalized thallium flux (PubChem AID 1714) | normalized thallium flux [2] | thallium flux rate (normalised fluorescence) [3] | raw Tl+ flux slope (below DMSO = inhibition, above = activation) [4] | thallium flux slope [5]
Cc1ccc(Nc2nnc(SCC(=O)c3cc4ccccc4o3)s2)cc1C | 0.00887 | 0.00668 | 0.0195 (active) | 0.00694 | 0.00819 (active) | 0.00899
CC(=O)NNc1cc(=O)c2c(=O)n(C)c(=O)n(C)c2[nH]1 | 0.0167 | 0.00524 | 0.0281 | 0.00797 | 0.0159 | 0.0112
CCC(=O)NC(=Nc1nc2ccccc2s1)NC(=O)CC | 0.00696 | 0.0683 (active) | 0.0951 (active) | 0.0894 (active) | 0.0811 (active) | 0.0859 (active)
CS(=O)(=O)c1sc(C(=O)NC(=S)Nc2ccc(OC(F)(F)F)cc2)c2c1C=CCC2 | 0.00979 | 0.0362 (active) | 0.0324 | 0.0134 (active) | 0.0498 (active) | –
Cc1cccc(NS(=O)(=O)c2ccc(C)c(C(N)=O)c2)c1 | 0.00589 | 0.00471 | 0.0297 | 0.00787 | 0.0187 | 0.0102
O=[N+]([O-])c1c(NCCO)cc(Sc2nc3ccccc3s2)c2nonc12 | 0.0147 (active) | 0.0297 (active) | 0.0332 | 0.0134 (active) | 0.0556 (active) | 0.0128 (active)
O=C(CNC(=O)c1ccco1)OCC(=O)c1ccccc1 | 0.00594 | 0.00472 | 0.0319 | 0.00754 | 0.0197 | 0.01
C=CCNC(=S)NNC(=O)COc1c(Cl)cc(Cl)cc1Cl | 0.0146 (active) | 0.0275 (active) | 0.0376 | 0.0266 (active) | 0.03 (active) | –
COc1ccc(-n2c(=S)[nH]c3sc4c(c3c2=O)CCc2ccccc2-4)cc1 | 0.0163 (active) | 0.0262 (active) | 0.0334 | 0.0162 (active) | 0.0311 (active) | –
O=c1oc2ccccc2cc1-c1cn(-c2ccccc2)c(=S)[nH]1 | 0.00633 | 0.0198 (active) | 0.0319 | 0.0191 (active) | 0.0289 (active) | 0.0141 (active)
Cc1ccc(OCc2n[nH]c(=S)n2-c2ccc(C)cc2)cc1 | 0.0109 | 0.094 (active) | 0.0355 | 0.0134 (active) | – | –
CC(C)C1Nc2c(C(=O)O)cccc2C(Nc2ccccc2C(=O)O)C1(C)C (centres undefined) | 0.00578 | 0.00489 | 0.0236 (active) | 0.00619 (active) | 0.0131 (active) | –
Cc1ccccc1N/N=C/c1ccc(N2CCOCC2)cc1 | 0.0119 (active) | 0.00874 (active) | 0.0362 | 0.00826 | 0.0234 | –
CN(C)c1nc(=Nc2cccc(Cl)c2)ss1 | 0.0466 (active) | 0.104 (active) | 0.0563 (active) | 0.0721 (active) | 0.0696 (active) | 0.0487 (active)
N=c1oc2ccccc2cc1C(=O)N/N=C/c1ccccc1 | 0.00592 (active) | 0.00648 | 0.0291 | 0.00736 | 0.0198 (active) | –
O=S(=O)(c1ccc(F)cc1)N1CCN(C(=S)NCc2ccco2)CC1 | 0.0076 | 0.0054 | 0.0354 | 0.00396 | 0.0185 | 0.0111
S=c1nccc(-c2cc(Cl)sc2Cl)[nH]1 | 0.00959 | 0.0101 (active) | 0.0372 | 0.0107 (active) | – | –
COc1ccc(Oc2c(Cl)cnn(-c3ccccc3)c2=O)cc1 | 0.00949 | 0.0065 | 0.0314 | 0.00741 | 0.0166 (active) | 0.00996
COC(=O)c1sccc1NC(=O)CCC1CCCC1 | 0.00664 | 0.00434 | 0.032 | 0.00709 | 0.0186 | 0.00941
Cc1nc(SCc2ccc(F)cc2)c([N+](=O)[O-])[nH]1 | 0.00918 | 0.00631 | 0.0237 (active) | 0.00609 | 0.0255 (active) | 0.00995
O=C(COC(=O)c1ccc(Oc2ccccc2)cc1)Nc1nnc(-c2ccccc2)o1 | 0.00704 | 0.0517 (active) | 0.0474 (active) | 0.0357 (active) | 0.0424 (active) | 0.0346 (active)
